Published values pooled from the literature.
Each line is one published result; the experiments were not run side by side.
Target: 5-hydroxytryptamine receptor 1A (HTR1A, Homo sapiens, UniProt P08908)
One construct used (P08908 1-422): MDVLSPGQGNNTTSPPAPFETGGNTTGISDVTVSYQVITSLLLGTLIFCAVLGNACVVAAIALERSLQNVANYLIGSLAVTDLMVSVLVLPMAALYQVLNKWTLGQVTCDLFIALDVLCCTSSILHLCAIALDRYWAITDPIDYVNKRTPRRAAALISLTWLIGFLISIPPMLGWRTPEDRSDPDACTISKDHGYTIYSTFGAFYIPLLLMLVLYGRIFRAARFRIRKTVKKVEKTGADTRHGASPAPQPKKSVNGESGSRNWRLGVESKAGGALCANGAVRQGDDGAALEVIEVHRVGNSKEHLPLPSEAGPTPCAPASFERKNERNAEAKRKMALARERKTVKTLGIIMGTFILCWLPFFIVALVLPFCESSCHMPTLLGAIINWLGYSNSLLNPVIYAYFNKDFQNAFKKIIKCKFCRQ

The inhibition of CC(C)N1CCC[C@H]1CNC(=O)c1cn(C2CCCC2)c(=O)c2c1c1ccccc1n2C is reported as 3% (ligand displacement, radioligand; 10 µM).
The inhibition of COCCc1ccc(-c2c(C)nc3c(N4CCOCC4)ccnn23)cn1 is reported as 22.9% (ligand displacement; 10 µM).
With CCN(CC)CCCC[C@H](NC(=O)[C@H](CC(C)C)NC(=O)[C@H](C)NC(=O)[C@H](Cc1ccccc1)NC(=O)c1ccc(C(C)(C)C)cc1)C(=O)N[C@@H](CO)C(=O)OC the remaining binding was 81.3% (ligand displacement, radioligand; 10 µM).
The inhibition of Clc1ccc2c(C3CCN(CCc4c[nH]c5ccccc45)CC3)c[nH]c2c1 is reported as 99% (ligand displacement, radioligand; 10 µM).
CNC(=O)Nc1ccc2c(c1)[C@]1(CC2)OC(=O)N(CC(=O)N(Cc2ccc(F)cc2)[C@@H](C)C(F)(F)F)C1=O has an inhibition of 4.17% (ligand displacement; 10 µM).
For COCc1c(-c2cc3cc(C)cc(OC)c3s2)c2c(N)ncnn2c1CN1CCNC(=O)C1, the inhibition was 8% (ligand displacement, radioligand; 10 µM).
The Emax of CN(C)C(=O)N[C@H]1CC[C@H](CCN2CCN(c3cccc(Cl)c3Cl)CC2)CC1 is reported as 95% (cAMP, agonist, TR-FRET; CHO).
The Emax of CCNCCc1c[nH]c2ccc(OC)cc12 is reported as ~70% (calcium signal, agonist).
